{"source": "paper PMC3546139", "about": "(Molecular cancer therapeutics, 2012)", "key": {"[1]": {"system": "sporadic melanomas with mutant V600EB-Raf", "conditions": "melanoma patients; cited from earlier work"}, "[2]": {"system": "COX-2 expression in 1205 Lu and UACC 903 cells", "test": "Western blot of COX-2 / COX-1 expression after MAP kinase pathway inhibitors", "type": "cell-based, human", "in_short": "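Melanoma cells (1.5×10^6/100 mm dish) were treated 48 h after plating for 6–72 h with a B-Raf inhibitor (0.2–20 µmol/L) or a MEK inhibitor (2.5–50 µmol/L). Separately, cells were nucleofected with 100 pmoles siRNA against V600E B-Raf, MEK1, MEK2, ERK1 or ERK2, with lysates taken at day 4 or 6. Blots were probed for COX-1 and COX-2 and detected by enhanced chemiluminescence.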"}, "[3]": {"system": "1205 Lu melanoma cells (metastatic)", "test": "MTS cell viability assay, 1205 Lu", "type": "cell-based", "conditions": "Homo sapiens, 24 h, read-out: IC50, cell viability (MTS)"}, "cultured cells": {"system": "cultured cells", "conditions": "cited from earlier work"}, "[4]": {"test": "Survival and body weight of mice, daily i.p. injection for seven days", "type": "in vivo", "conditions": "0.127 µmoles i.p. daily, 7 days of treatment, n = 3", "in_short": "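Mice received test compound intraperitoneally once daily for seven days at 0.032–0.064, 0.127 or 0.127–0.254 µmoles depending on agent, n = 3 per group. Survival and body-weight change were recorded.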"}, "[5]": {"conditions": "doses of 200 mg per day, cited from earlier work"}, "[6]": {"system": "UACC903 melanoma cells (metastatic)", "test": "MTS cell viability assay, UACC 903", "type": "cell-based", "conditions": "Homo sapiens, read-out: IC50, cell viability (MTS)"}, "melanoma cells": {"system": "melanoma cells", "test": "MTS cell viability assay, melanoma cells", "type": "cell-based", "conditions": "Homo sapiens, read-out: average IC50 for killing melanoma cells"}, "[7]": {"system": "FF2441 human fibroblast cells", "test": "MTS cell viability assay, FF2441", "type": "cell-based", "conditions": "read-out: IC50, cell viability (MTS)"}, "[8]": {"system": "FOM103 normal human melanocytes", "test": "MTS cell viability assay, FOM103", "type": "cell-based", "conditions": "Melanocyte, read-out: IC50, cell viability (MTS)"}}, "note": "Like-named read-outs stand apart in the source and are kept apart here."}
{"smiles": "CCCS(=O)(=O)Nc1ccc(F)c(C(=O)c2c[nH]c3ncc(-c4ccc(Cl)cc4)cc23)c1F", "note": "[PLX-4032]", "values": [{"measurement": "response rates", "setting": "[1]", "result": "up to 80%"}, {"measurement": "COX-2 protein expression", "setting": "[2]; 1205 Lu cells", "result": "decreased COX-2 protein expression beginning after 12 h of treatment"}, {"measurement": "COX-2 protein expression", "setting": "[2]; UACC 903 cells", "result": "significant decrease was seen from 24 h of treatment"}, {"measurement": "COX-1 expression", "setting": "[2]; either cell line (1205 Lu, UACC 903)", "result": "no changes were observed in COX-1 expression"}]}
{"smiles": "Cc1ccc(-c2cc(C(F)(F)F)nn2-c2ccc(S(N)(=O)=O)cc2)cc1", "note": "[Celecoxib, 4-[5-(4-methylphenyl)-3-(trifluoromethyl)-1H-pyrazol-1-yl]benze nesulfonamide]", "values": [{"measurement": "IC50", "setting": "[3]", "result": "> 100", "unit": "µM"}, {"measurement": "concentrations required to induce apoptosis of cultured cells", "setting": "cultured cells", "result": "25 to 100", "unit": "µmol/L"}, {"measurement": "concentrations required to trigger apoptosis in cultured cells", "setting": "cultured cells", "result": "25 to 100", "unit": "µmol/L"}, {"measurement": "animal mortality", "setting": "[4]", "result": "death of all animals"}, {"measurement": "side effects associated with clinical use", "setting": "[5]; ref 15, 16", "result": "cardiovascular side effects"}, {"measurement": "side effects associated with clinical use", "setting": "[5]; ref 33", "result": "cardiovascular side-effects"}, {"measurement": "IC50", "setting": "[6]; UACC-903, 24 h", "result": "> 100", "unit": "µM"}, {"measurement": "IC50", "setting": "[6]; UACC-903, 48 h", "result": "> 100", "unit": "µM"}, {"measurement": "IC50", "setting": "melanoma cells", "result": 55.6, "unit": "µM"}, {"measurement": "IC50", "setting": "[7]; FF2441, 24 h", "result": "> 100", "unit": "µM"}, {"measurement": "IC50", "setting": "[7]; FF2441, 48 h", "result": "> 100", "unit": "µM"}, {"measurement": "IC50", "setting": "[8]; 48 h", "result": "> 100", "unit": "µM"}, {"measurement": "IC50", "setting": "[8]; 72 h", "result": "68 ± 1.2", "unit": "µM"}, {"measurement": "IC50", "setting": "[8]", "result": "> 100", "unit": "µM"}]}
{"smiles": "N#CC(=C(/N)Sc1ccccc1N)/C(C#N)=C(/N)Sc1ccccc1N", "note": "[U0126]", "values": [{"measurement": "levels of COX-2 protein and COX-1", "setting": "[2]; 1205 Lu and UACC 903 cell lines", "result": "reduced levels of COX-2 protein without affecting COX-1"}]}
